Reference: ChEMBL document CHEMBL1909580, “Branched-chain C-cyano pyranonucleosides: synthesis of 3'-C-cyano & 3'-C-cyano-3'-deoxy pyrimidine pyranonucleosides as novel cytotoxic agents” (Eur J Med Chem, 2011)
Active and inactive are the calls of the source. The calls are words filed in the database; no cut-off is given here.

Experiments:
Felid alphaherpesvirus 1 = assay: Antiviral activity against Feline herpesvirus infected in […] cells assessed as inhibition of virus-induced cytopathicity at 100 uM; assay type: functional, organism-based
Influenza B virus = assay: Antiviral activity against influenza B virus infected in MDCK cells assessed as inhibition of virus-induced cytopathicity at 100 uM; assay type: functional, organism-based
Method in brief: (§1)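 Confluent cell monolayers were infected with 100 CCID50 of virus (1 CCID50 infects 50% of cultures) in the presence of varying concentrations of test compound. Virus-induced cytopathicity was scored once it was complete in the untreated infected controls.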

HeLa = assay: Cytostatic activity against human HeLa cells; assay type: functional, cell-based
Method in brief: (§2)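 Cell proliferation was measured with the test agents present. IC50 is the concentration giving 50% inhibition of proliferation, given as the mean ± S.D. of 2–3 independent experiments.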

[1] = tested on: Human immunodeficiency virus 1; assay: Antiviral activity against HIV1 3B infected in CEM cells assessed as inhibition of virus-induced cytopathicity at 100 uM; assay type: functional, organism-based; settings: CCRF-CEM
Method in brief: (§3)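 Virus stocks were titrated in CEM cells as CCID50. CEM cells at ~3 × 10^5 cells/ml were infected with ~100 CCID50 and immediately added to wells holding various test concentrations. After 4 days at 37 °C, giant cell formation was scored microscopically.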

Human alphaherpesvirus 1 = assay: Antiviral activity against HSV1 infected in human HEL cells assessed as inhibition of virus-induced cytopathicity at 100 uM; assay type: functional, organism-based
Method in brief: (§4)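 Confluent cell monolayers in microtiter plates were inoculated with 100 CCID50 of virus in the presence of varying test concentrations. 1 CCID50 is the virus dose infecting 50% of cultures. Cytopathicity was scored once it was complete in untreated virus-infected controls.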

Influenza A virus [2] = assay: Antiviral activity against influenza A virus H3N2 infected in MDCK cells assessed as inhibition of virus-induced cytopathicity at 100 uM; assay type: functional, organism-based; method in brief: as §1
[3] = tested on: Vesicular stomatitis virus; assay: Antiviral activity against VSV infected in human HeLa cells assessed as inhibition of virus-induced cytopathicity at 100 uM; assay type: functional, organism-based; method in brief: as §1
Feline coronavirus = assay: Antiviral activity against Feline coronavirus infected in feline CRFK cells assessed as inhibition of virus-induced cytopathicity at 100 uM; assay type: functional, organism-based; method in brief: as §4
Coxsackievirus B4 [4] = assay: Antiviral activity against Coxsackievirus B4 infected in african green monkey Vero cells assessed as inhibition of virus-induced cytopathicity at 100 uM; assay type: functional, organism-based; method in brief: as §4
[5] = tested on: Respiratory syncytial virus; assay: Antiviral activity against RSV infected in human HeLa cells assessed as inhibition of virus-induced cytopathicity at 100 uM; assay type: functional, organism-based; method in brief: as §4
Human respirovirus 3 = assay: Antiviral activity against Parainfluenza 3 virus infected in african green monkey Vero cells assessed as inhibition of virus-induced cytopathicity at 100 uM; assay type: functional, organism-based; method in brief: as §4
L1210 = assay: Cytostatic activity against mouse L1210 cells; assay type: functional, cell-based; method in brief: as §2
Vaccinia virus = assay: Antiviral activity against Vaccinia virus infected in human HEL cells assessed as inhibition of virus-induced cytopathicity at 100 uM; assay type: functional, organism-based; settings: Orthopoxvirus vaccinia; method in brief: as §1
CCRF-CEM = assay: Cytostatic activity against human CEM cells; assay type: functional, cell-based
Method in brief: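 Uninfected CEM cells were run in parallel with the HIV assay for 4 days at 37 °C. IC50 is the concentration inhibiting cell proliferation by 50%, given as the mean ± S.D. of 2–3 independent experiments.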

Influenza A virus [6] = assay: Antiviral activity against influenza A virus H1N1 infected in MDCK cells assessed as inhibition of virus-induced cytopathicity at 100 uM; assay type: functional, organism-based; method in brief: as §1
Punta Toro virus = assay: Antiviral activity against Punta Toro virus infected in african green monkey Vero cells assessed as inhibition of virus-induced cytopathicity at 100 uM; assay type: functional, organism-based; method in brief: as §4
[7] = tested on: Human immunodeficiency virus 2; assay: Antiviral activity against HIV-2 ROD infected in CEM cells assessed as inhibition of virus-induced cytopathicity at 100 uM; assay type: functional, organism-based; settings: ISOLATE ROD, CCRF-CEM; method in brief: as §3
[8] = tested on: Mammalian orthoreovirus 1; assay: Antiviral activity against Reovirus1 infected in african green monkey Vero cells assessed as inhibition of virus-induced cytopathicity at 100 uM; assay type: functional, organism-based; method in brief: as §4
[9] = tested on: Vesicular stomatitis virus; assay: Antiviral activity against VSV infected in human HEL cells assessed as inhibition of virus-induced cytopathicity at 100 uM; assay type: functional, organism-based; method in brief: as §1
Coxsackievirus B4 [10] = assay: Antiviral activity against Coxsackievirus B4 infected in human HeLa cells assessed as inhibition of virus-induced cytopathicity at 100 uM; assay type: functional, organism-based; method in brief: as §4
Human alphaherpesvirus 2 = assay: Antiviral activity against HSV2 infected in human HEL cells assessed as inhibition of virus-induced cytopathicity at 100 uM; assay type: functional, organism-based; method in brief: as §4

Row | Compound | inhibition (Felid alphaherpesvirus 1) | inhibition (Influenza B virus) | IC50 (HeLa) [µM] | inhibition [1] | inhibition (Human alphaherpesvirus 1) | inhibition (Influenza A virus [2]) | inhibition [3] | inhibition (Feline coronavirus) | inhibition (Coxsackievirus B4 [4]) | inhibition [5] | inhibition (Human respirovirus 3) | IC50 (L1210) [µM] | inhibition (Vaccinia virus) | IC50 (CCRF-CEM) [µM] | inhibition (Influenza A virus [6]) | inhibition (Punta Toro virus) | inhibition [7] | inhibition [8] | inhibition [9] | inhibition (Coxsackievirus B4 [10]) | further results
1 | N#C[C@H]1[C@@H](O)[C@H](n2ccc(N)nc2=O)O[C@H](CO)[C@H]1O | inactive | inactive | > 750 | inactive | inactive | inactive | inactive | inactive | inactive | inactive | inactive | > 750 | inactive | > 750 | inactive | inactive | inactive | inactive | inactive | inactive | inhibition (Human alphaherpesvirus 2): inactive
2 | Cc1cn([C@@H]2O[C@H](CO)[C@@H](O)[C@@](O)(C#N)[C@H]2O)c(=O)nc1O | inactive | inactive | > 500 | inactive | inactive | inactive | inactive | inactive | inactive | inactive | inactive | 539 | inactive | > 500 | inactive | inactive | inactive | inactive | inactive | inactive | inhibition (Human alphaherpesvirus 2): inactive
3 | Cc1cn([C@@H]2O[C@H](CO)[C@@H](O)[C@@H](C#N)[C@H]2O)c(=O)nc1O | inactive | inactive | > 750 | inactive | inactive | inactive | inactive | inactive | inactive | inactive | inactive | > 750 | inactive | > 750 | inactive | inactive | inactive | inactive | inactive | inactive | inhibition (Human alphaherpesvirus 2): inactive
4 | N#C[C@]1(O)[C@H](O)[C@@H](CO)O[C@@H](n2ccc(O)nc2=O)[C@@H]1O | inactive | inactive | > 500 | inactive | inactive | inactive | inactive | inactive | inactive | inactive | inactive | 417 | inactive | > 500 | inactive | inactive | inactive | inactive | inactive | inactive | inhibition (Human alphaherpesvirus 2): inactive
5 | N#C[C@]1(O)[C@H](O)[C@@H](CO)O[C@@H](n2ccc(N)nc2=O)[C@@H]1O | inactive | inactive | 377 | inactive | inactive | inactive | inactive | inactive | inactive | inactive | inactive | 147 | inactive | > 500 | inactive | inactive | inactive | inactive | inactive | inactive | inhibition (Human alphaherpesvirus 2): inactive
6 | N#C[C@H]1[C@@H](O)[C@H](n2cc(F)c(O)nc2=O)O[C@H](CO)[C@H]1O | inactive | inactive | 819 | inactive | inactive | inactive | inactive | inactive | inactive | inactive | inactive | 550 | inactive | > 500 | inactive | inactive | inactive | inactive | inactive | inactive | inhibition (Human alphaherpesvirus 2): inactive
7 | N#C[C@H]1[C@@H](O)[C@H](n2ccc(O)nc2=O)O[C@H](CO)[C@H]1O | inactive | inactive | 811 | inactive | inactive | inactive | inactive | inactive | inactive | inactive | inactive | > 500 | inactive | > 500 | inactive | inactive | inactive | inactive | inactive | inactive | inhibition (Human alphaherpesvirus 2): inactive
8 | O=c1[nH]cc(F)c(=O)[nH]1 [FLUOROURACIL] |  |  | 0.54 |  |  |  |  |  |  |  |  | 0.49 |  | 18 |  |  |  |  |  |  | 
9 | N#C[C@]1(O)[C@H](O)[C@@H](CO)O[C@@H](n2cc(F)c(O)nc2=O)[C@@H]1O | inactive | inactive | 4.5 | inactive | inactive | inactive | inactive | inactive | inactive | inactive | inactive | 1.9 | inactive | 32 | inactive | inactive | inactive | inactive | inactive | inactive | inhibition (Human alphaherpesvirus 2): inactive
